What is called apparent Kd is the concentration giving half-maximal binding under the conditions of the assay.

In this data set the test system is MS2 coat protein. The data set can be described thus: apparent Kd, MS2 coat protein; higher = weaker binding; RNA-MaP array; FMN 200 µM where present. The method in brief:
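The apparent Kd is reported as the median of filtered per-cluster binding-curve fits. To get these curves, designs transcribed by stalled E. coli RNA polymerase on Illumina sequencing-chip clusters were titrated with SNAP-549-labelled MS2 coat protein from 0.7 or 1.5 nM, doubling to 3 µM. Titrations were run without and then with constant ligand in 100 mM Tris-HCl pH 7.5, 80 mM KCl, 4 mM MgCl2, BSA, DTT, yeast tRNA and Tween-20, and green signal was normalised to red-channel RNA signal and control-cluster median Fmax.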

The mark [1] stands for this setting: designed as: OFF switch for flavin mononucleotide, no ligand.
[2] abbreviates: ligand present: flavin mononucleotide, designed as: OFF switch for flavin mononucleotide.
Setting [3] is: designed as: ON switch for flavin mononucleotide, no ligand.
The mark [4] stands for this setting: ligand present: flavin mononucleotide, designed as: ON switch for flavin mononucleotide.

In the case of “AACAGUACAGGAUAUACAUGAGGAUCACCCAUGUGAGACUUAAGUGGCGUACCACAAAGUAGAAGGGUACUGGA”, the “apparent Kd” value under setting [1] turned out to be 94.7 nM and the “apparent Kd” value under setting [2] was found to be 545 nM.

“AUGUGCCUAGGAUAUACAUGAGGAUCACCCAUGUUAACACUGCAAUCAAGUUAAUAUUGUAGAAGGAGGUGUAA”: the “apparent Kd” value was found to be 27.6 nM under setting [1] and 27.5 nM under setting [2].

Turning to “ACAUGAGGAUCACCCAUGUGGAGUGAAGAAGGUGGAUACUUAUGACUCUCCCAUGUACAUAGGACUGAGGAUAUUCUAAUAAUU”, the “apparent Kd” value is, setting by setting: under setting [3], 31.2 nM; under setting [4], 27.2 nM.

Consider “GCUAGUGCUGUGAGGAUAUGUGAUCGGAAAUGAUCGUAGAAGGCACAUGAGGAUCACCCAUGUAAGGUGCUAGU”, for which the “apparent Kd” value by setting is: under setting [1], 287 nM; under setting [2], 37.6 nM.

With “GCACUUACGUUAGGAUAUGGAUCGGAAAACGAUCCAGAAGGAAUAUGGGAACAUGAGGAUCACCCAUGUUCCACAGACAAGUGC”, the “apparent Kd” value is, setting by setting: under setting [3], 43.3 nM; under setting [4], 25.9 nM.

“AAGAAACAUGAGGAUCACCCAUGUGAGGAUAUGAAAAAGAAAAGAAAAGAAAGAAGGUUCAGAAGGCACAAAGG”: the “apparent Kd” value reads like this: under setting [1], 32.8 nM; under setting [2], 64.8 nM.

Take “GGAUAGGACAGAGGAUAUACGUGCUAGAGAUACUAGCAAAAUUUCCUCACAUGAGGAUCACCCAUGUAGAAGGCUUUCCUAUCG”: the “apparent Kd” value is, setting by setting: under setting [1], 6.3 nM; under setting [2], 37 nM.

Consider “GGACGUCUCAUUAACAUGAGGAUCACCCAUGUCAAAAGACAUGAGGAUAUGGAACCUAAUUGGUUCCAGAAGGCAUGGACGUCC”, for which the “apparent Kd” value under setting [3] worked out at 802 nM and the “apparent Kd” value under setting [4] was 62.6 nM.

For the sequence “AGAUUUGUACAUGAGGAUCACCCAUGUUAAUAGGUGGUUGUCAGAAGGCAUUAAUAGAGUUUUAAUGAGGAUAUGAAUUUACAA”, the “apparent Kd” value under setting [3] turned out to be 1030 nM and the “apparent Kd” value under setting [4] was 803 nM.

Consider “GGCCUGUGAGGAUAUUAGUAGUAGUCAGAAUAGACUAUUACUGAGAAGGUACAUGAGGAUCACCCAUGUUGGCC”, for which the “apparent Kd” value came out at 19.4 nM under setting [1] and 15.9 nM under setting [2].

On to “UUGAGGUGUCAAGGAUAUGCUACCGUUUCGGUAGCAGAAGGUGAUCACAUGAGGAUCACCCAUGUAUGCAUGCGUGAGCGUGCU”, for which the “apparent Kd” value under setting [3] amounted to 45.6 nM and the “apparent Kd” value under setting [4] turned out to be 285 nM.

As to “UUGGGUUUGCGAGGAUAUCGUAUGUGAUUUGAACGAGAAGGCGCUAUUUAAAUUAUUUUAACAUAACAUGAGGAUCACCCAUGU”, the “apparent Kd” value was 17.4 nM under setting [3] and 16 nM under setting [4].

For “UGUGCAGAAGGAUAUGCGUAAGCUCGGUGACGAGCAGGUCUACAUGAGGAUCACCCAUGUAGAAGGUCUGUACU”, the “apparent Kd” value is, setting by setting: under setting [1], 16.8 nM; under setting [2], 17.9 nM.

With “CUCGUGUCAGGAUAUCGAUGGCACCUCCGGGCGCCCGAACGCGAGAAGGGACAUGAGGAUCACCCAUGUAAAAC”, the “apparent Kd” value under setting [1] came to 66.8 nM and the “apparent Kd” value under setting [2] was found to be 113 nM.

Regarding “CCUGGUUGGUAAGGAUAUCCUACACUAUUCUGACCCGUGCAAGCUACAUGAGGAUCACCCAUGUGGGAGAAGGUGCGUCAACGU”, the “apparent Kd” value by setting is: under setting [1], 12.8 nM; under setting [2], 12 nM.

Consider “ACAUGAGGAUCACCCAUGUUAUCCGGGACUUCAAUUAUUUCUAGAAGGCUGUUUACUUGUUAGUCAGAGGAUAUAGAAUUAAAU”, for which the “apparent Kd” value reads like this: under setting [1], 10.7 nM; under setting [2], 12.5 nM.

For “GGAUGACAAAGUCAUCCAAUUCGAACAUGAGGAUCACCCAUGUAGGAUAUGCUACACAAAGUGUAGCAGAAGGACAUGUGCCUU”, the “apparent Kd” value was 30.7 nM under setting [1] and 183 nM under setting [2].

For the sequence “AUGGUUGUCGUAGGAUAUGUAGGAUAUUCCUACAUGAGGAUCACCCAUGUUCGCAUGGAAGAAGGACGGAAGGACGAUGACCAU”, the “apparent Kd” value stood at 194 nM under setting [3] and 132 nM under setting [4].

For “GAUUCACAUGAGGAUCACCCAUGUGAGGAUAUAGUGCAGGAGGUGGAUGCCCGCCUCUCUAGAAGGCACACGGG”, the “apparent Kd” value under setting [1] came out at 21.9 nM and the “apparent Kd” value under setting [2] worked out at 24.5 nM.

In the case of “CCGCAAAAUGAGGAUAUCGUAUCGGAUACGAUACGAGAAGGCGUAACAUGAGGAUCACCCAUGUGUCCUAGCGG”, the “apparent Kd” value came to 14.3 nM under setting [1] and 17.2 nM under setting [2].

Regarding “GCUGCAUGCAGAGGAUAUGACACAUGAGGAUCACCCAUGUAAUAAAUGAGAUUUUCGAAUGUAUCUCAGAAGGCUGCAUGCAGC”, the “apparent Kd” value turned out to be 16.6 nM under setting [1] and 89.4 nM under setting [2].

Turning to “GCCUUAUCUGUCAGGAUAUACAAUAAAAUAAUUUUGUAGAAGGGACAUGAGGAUCACCCAUGUACAUUACAUUG”, the “apparent Kd” value is, setting by setting: under setting [1], 58.3 nM; under setting [2], 257 nM.

Take “GCAGAGCUAGGAUAUGCUGGGCUGCAGUAAAAUGGUCACUCACAUGAGGAUCACCCAUGUAGAAGGAGCAGUGU”: the “apparent Kd” value under setting [1] came to 26.5 nM and the “apparent Kd” value under setting [2] is 40 nM.

On to “GUAUAUCACUUAGGAUAUCUAUAAUUUAUUGAAACAUGAGGAUCACCCAUGUUCAUAAAUUUAUAGGAGAAGGGAGUGAUAUAC”, for which the “apparent Kd” value was found to be 4.22 nM under setting [3] and 4.37 nM under setting [4].

As for “CUACCUUAUGAGAAGGCGAUCAUGAAACAUGAUCGAGGAUAUCAUGUAAACAUGAGGAUCACCCAUGUAUGGGUAUUAUGGUAA”, the “apparent Kd” value by setting is: under setting [3], 106 nM; under setting [4], 24.4 nM.

Consider “GGGUACAUCGAAGGAUAUCAUGUAAAUACAUGAGGAUCACCCAUGUCGAUGGAGACAUCGGAGAUUGAGAAGGCCGAUGUACCG”, for which the “apparent Kd” value under setting [3] turned out to be 338 nM and the “apparent Kd” value under setting [4] was 28.1 nM.

With “AUCUCAGGACGAGGAUAUCAAUACAUGAGGAUCACCCAUGUAUUACUACUGUGAUCCUUCAAGGCUGAGAAGGCGUCCCAAAUG”, the “apparent Kd” value runs as follows: under setting [1], 20.7 nM; under setting [2], 37.8 nM.

For the sequence “ACUUAAAUACCCAAAAGUCGGGCGGAGGAUAUGGAGCUUCCACCACAUGAGGAUCACCCAUGUCUUCAGAAGGCCGCCCUUGGA”, under setting [4], the “apparent Kd” value was 11.2 nM.

In the case of “CGGGUCUGAGGAUAUCCAUCUUCAUACAUGAGGAUCACCCAUGUUUACCCUUGGGUUCCCGGAGAAGGCAGUUUUC”, the “apparent Kd” value under setting [1] came to 60.9 nM and the “apparent Kd” value under setting [2] was 56.4 nM.

As for “CCAUAAUUGAUCCAUUUUUACAACAUGAGGAUCACCCAUGUGCAGGAUAUCGUGAAAGUUAAAUACGAGAAGGGCAAGAACUGC”, the “apparent Kd” value amounted to 272 nM under setting [1] and 229 nM under setting [2].

For the sequence “UUUAUAAAUUAGAAGGCAUGAUGAAUUACAAUAGACAUGAGGAUCACCCAUGUGUGUUCAUGUCAUGAGGAUAUAGUCAUAUAU”, the “apparent Kd” value by setting is: under setting [3], 17.5 nM; under setting [4], 9.93 nM.

Turning to “CUAAUGUGAGGAUAUGGUGUUGAUCGCAGGAAGGAGAUUCUCCAGAAGGCACAUGAGGAUCACCCAUGUAGUGA”, the “apparent Kd” value by setting is: under setting [1], 103 nM; under setting [2], 51.1 nM.

As to “UGUCGGAGCAGAGGAUAUUACAUGAGGAUCACCCAUGUAUGAAGCAAUAGCUGGAAACAGCAAUGUAAGAAGGCUGCUCCGACA”, the “apparent Kd” value is 5.7 nM under setting [1] and 7 nM under setting [2].

For “UUGGACGUCGUAGGAUAUGUAGGAUAUUCCUACAUGAGGAUCACCCAUGUUGACAUGGAAGAGGGACAGAAGGACGAUGUCCAU”, the “apparent Kd” value is 606 nM under setting [3] and 30.5 nM under setting [4].

As for “CGCUACUACCAGAAGGACAUGAGGAUCACCCAUGUAGGAUAUGGGUUACAAGUACCAGUGUAAAGAAACUACGCUACGUUUGCG”, the “apparent Kd” value is, setting by setting: under setting [3], 47.2 nM; under setting [4], 7.79 nM.

For the sequence “UUGGUGGUUUCCCGCGCUAAGAUAGGAGAAGGGUGACUGGACAUGAGGAUCACCCAUGUAUCGGCACAGGAUAUCCACAUUAAU”, the “apparent Kd” value by setting is: under setting [3], 223 nM; under setting [4], 334 nM.

On to “UAAUGAGAGCAGGAUAUCUUAUAAAUGUAUGAAAGAGAAGGGCUCACAUGAGGAUCACCCAUGUGGUCCUAGAU”, for which the “apparent Kd” value reads like this: under setting [1], 34 nM; under setting [2], 163 nM.

Consider “GUAGCUUCAUUUAUACAUGAGGAUCACCCAUGUUACAUGGGUAAGGAUAUUGAUGUUAUGAUUAUCAAGAAGGUACUAUGCUAC”, for which the “apparent Kd” value under setting [3] came to 663 nM and the “apparent Kd” value under setting [4] stood at 39.6 nM.

For “AGUCAGAGCAGAGGAUAUAUACAUGAGGAUCACCCAUGUGACUGCCUAUGCUAGAAAUAGUAUGUAUAGAAGGCUGCUCUGACA”, the “apparent Kd” value under setting [1] was 752 nM and the “apparent Kd” value under setting [2] was determined as 483 nM.

On to “UGGUACUAGGGAGGAUAUGGGAAGAUACAUGAGGAUCACCCAUGUUUAAGAAUGCCGAGAGGCACCUAGAAGGCCCUAGUACCU”, for which the “apparent Kd” value under setting [3] worked out at 21.1 nM and the “apparent Kd” value under setting [4] was 5.36 nM.

In the case of “CUUCUGUCAGGAUAUGCGAAUCACCACUGGGUCAGUGGUGAGCAGAAGGGACAUGAGGAUCACCCAUGUAAAGU”, the “apparent Kd” value by setting is: under setting [1], 36.3 nM; under setting [2], 169 nM.

In the case of “AGUGUGUGGCAGGAUAUGCAAUUUGUAAGUAUUGCAGAAGGGUCUACAUGAGGAUCACCCAUGUGUGCGGUUGA”, the “apparent Kd” value was 721 nM under setting [1] and 477 nM under setting [2].

With “GUAUUGUGAGGAUAUCCAAUAUAUGACAUGAGGAUCACCCAUGUUUCCACUCGUACCUCCGGAGAAGGCACAGUUU”, the “apparent Kd” value is, setting by setting: under setting [1], 28.3 nM; under setting [2], 24.3 nM.

In the case of “UUUAUGUGAGGAUAUCAGUAGUAAAAAAAUAAAAUUACUACUGAGAAGGCACAUGAGGAUCACCCAUGUGCUUC”, the “apparent Kd” value was found to be 19.5 nM under setting [1] and 15.1 nM under setting [2].

On to “CUAUAUAAUACCUCAUGUACAUGAGGAUCACCCAUGUUAACUUAGGAUAUAUUUAUAUUAAUAGAGUAGAAGGAAGUACUAUUU”, for which the “apparent Kd” value reads like this: under setting [1], 22.1 nM; under setting [2], 17.4 nM.

Consider “GUCAGCUCGUGAGGAUAUACAUGUGCUGGAAACAGCACUAAUUAAUUCACAUGAGGAUCACCCAUGUAGAAGGCACGAGCUGAU”, for which the “apparent Kd” value is, setting by setting: under setting [1], 16.2 nM; under setting [2], 17.8 nM.

With “GCGAGCAUACAGAAGGGAUCGUCGUUGCGGCUGUCAGGAUAUGUAGCUUGGCCUAAACAUGAGGAUCACCCAUGUAUAAUGCUA”, the “apparent Kd” value by setting is: under setting [3], 66.7 nM; under setting [4], 24.3 nM.

With “AAGAAAGUAUUGCGAGGGUAGGAGCAGGAUAUCCCAUUGGCCCUCACAUGAGGAUCACCCAUGUGGGAGAAGGGCUAUUACGUU”, the “apparent Kd” value by setting is: under setting [1], 6.51 nM; under setting [2], 13.2 nM.

The values above are taken from the EternaBench riboswitch data.
